Paper PMC5131535 (ACS chemical neuroscience, 2016)
Where “and” joins values, the source holds several entries; their conditions need not be identical. Identical values can stand only once. Like-named read-outs stand apart in the source and are kept apart here.

How the values were obtained:
Format in all cases: cell-based
Kir7.1-M125R = biological target: T1, Kir7.1-M125R (Homo sapiens, UniProt O60928, M125R); assay: Tl+ flux assay in T-REx-HEK293 cells expressing Kir7.1-M125R
T1 sequence (O60928 1-360 M125R): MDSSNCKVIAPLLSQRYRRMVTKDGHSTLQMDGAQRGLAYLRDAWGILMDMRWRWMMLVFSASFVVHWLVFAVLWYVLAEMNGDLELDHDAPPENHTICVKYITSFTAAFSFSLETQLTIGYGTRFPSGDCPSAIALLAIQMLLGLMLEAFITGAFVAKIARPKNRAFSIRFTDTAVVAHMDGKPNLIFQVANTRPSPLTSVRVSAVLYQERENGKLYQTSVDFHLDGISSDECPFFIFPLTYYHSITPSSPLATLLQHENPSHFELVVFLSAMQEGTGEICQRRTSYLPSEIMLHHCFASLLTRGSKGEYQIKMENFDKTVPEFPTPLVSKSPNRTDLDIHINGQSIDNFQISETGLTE
How it was run: (§1)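 Tetracycline-inducible stable T-REx-HEK-293 lines, induced overnight with 1 µg/ml tetracycline in DMEM/10% dialyzed FBS. Cells loaded 1 hr with 1.2 µM Thallos-AM in HBSS/20 mM HEPES pH 7.3 with 0.01% Pluronic F-127. Baseline fluorescence (ex 470, em 540 nm) read at 1 Hz before adding stimulus buffer with 1.8 mM Tl₂SO₄. Traces normalized to first point and vehicle-subtracted; slope taken 5–20 s post-Tl⁺; IC50 by nonlinear regression of CRCs.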

Kir6.2/SUR1 = Kir6.2/SUR1 (Homo sapiens, UniProt Q14654); assay: Tl+ flux selectivity assay, Kir6.2/SUR1; conditions: for Kir Channel Selectivity (Fold) 6.2: Thallium flux, Kir7.1 over Kir6.2/SUR1
Chain of Kir6.2/SUR1 (Q14654 whole entry): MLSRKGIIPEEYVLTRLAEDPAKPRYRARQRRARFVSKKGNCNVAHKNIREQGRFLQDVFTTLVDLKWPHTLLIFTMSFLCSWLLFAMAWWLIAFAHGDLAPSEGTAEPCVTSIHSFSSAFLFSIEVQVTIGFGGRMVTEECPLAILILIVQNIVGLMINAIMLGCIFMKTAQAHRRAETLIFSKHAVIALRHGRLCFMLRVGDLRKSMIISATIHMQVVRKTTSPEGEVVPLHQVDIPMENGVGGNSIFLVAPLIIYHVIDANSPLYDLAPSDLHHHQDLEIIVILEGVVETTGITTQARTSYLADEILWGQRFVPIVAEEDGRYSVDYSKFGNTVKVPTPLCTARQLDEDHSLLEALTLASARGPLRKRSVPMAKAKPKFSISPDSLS
Chain of Kir6.2/SUR1 (Q09428 whole entry partner): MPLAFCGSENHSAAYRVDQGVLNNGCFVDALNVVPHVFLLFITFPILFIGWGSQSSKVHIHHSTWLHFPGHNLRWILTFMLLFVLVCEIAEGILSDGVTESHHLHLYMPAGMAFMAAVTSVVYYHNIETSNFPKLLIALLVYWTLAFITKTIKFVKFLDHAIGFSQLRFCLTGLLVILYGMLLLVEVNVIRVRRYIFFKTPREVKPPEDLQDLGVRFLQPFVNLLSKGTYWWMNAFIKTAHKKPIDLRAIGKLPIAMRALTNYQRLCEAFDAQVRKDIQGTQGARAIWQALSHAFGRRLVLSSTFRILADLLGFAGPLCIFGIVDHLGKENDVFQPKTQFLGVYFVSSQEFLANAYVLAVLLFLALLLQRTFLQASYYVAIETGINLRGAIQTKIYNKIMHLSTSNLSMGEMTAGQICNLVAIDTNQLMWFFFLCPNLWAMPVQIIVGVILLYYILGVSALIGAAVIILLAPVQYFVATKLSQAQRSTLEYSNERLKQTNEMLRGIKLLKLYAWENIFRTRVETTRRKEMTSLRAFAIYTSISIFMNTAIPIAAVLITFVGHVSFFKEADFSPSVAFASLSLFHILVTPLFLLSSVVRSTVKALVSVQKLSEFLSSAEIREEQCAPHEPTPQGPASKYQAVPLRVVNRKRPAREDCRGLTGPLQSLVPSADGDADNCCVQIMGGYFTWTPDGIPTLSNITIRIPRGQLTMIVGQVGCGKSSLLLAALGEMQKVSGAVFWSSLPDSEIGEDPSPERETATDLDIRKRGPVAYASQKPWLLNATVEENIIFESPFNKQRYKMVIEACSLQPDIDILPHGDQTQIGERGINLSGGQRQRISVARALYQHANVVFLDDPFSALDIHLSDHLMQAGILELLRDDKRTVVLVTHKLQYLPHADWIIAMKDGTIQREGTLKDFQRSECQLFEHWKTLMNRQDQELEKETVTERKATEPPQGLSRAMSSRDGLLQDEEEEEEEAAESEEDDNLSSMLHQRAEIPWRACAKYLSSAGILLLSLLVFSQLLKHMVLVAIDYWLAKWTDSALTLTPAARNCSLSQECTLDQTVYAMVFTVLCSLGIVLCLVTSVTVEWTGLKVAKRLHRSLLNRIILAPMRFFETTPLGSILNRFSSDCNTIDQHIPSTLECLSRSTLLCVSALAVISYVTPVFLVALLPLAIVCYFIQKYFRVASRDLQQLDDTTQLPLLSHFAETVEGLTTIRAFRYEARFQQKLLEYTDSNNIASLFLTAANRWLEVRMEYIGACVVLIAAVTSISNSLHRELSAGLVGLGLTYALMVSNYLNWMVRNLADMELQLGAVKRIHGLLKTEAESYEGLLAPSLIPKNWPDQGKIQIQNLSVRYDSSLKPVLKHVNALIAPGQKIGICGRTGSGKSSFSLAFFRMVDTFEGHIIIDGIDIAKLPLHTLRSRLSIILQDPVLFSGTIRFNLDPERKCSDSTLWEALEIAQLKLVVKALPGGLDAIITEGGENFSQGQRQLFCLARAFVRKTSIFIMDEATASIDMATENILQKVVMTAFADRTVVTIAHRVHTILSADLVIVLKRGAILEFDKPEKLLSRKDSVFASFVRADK
How it was run: as §1

Kir7.1 = biological target: T2, Kir7.1 (Homo sapiens, UniProt O60928, M125R); assay: Whole-cell patch clamp electrophysiology, Kir7.1
T2 sequence (O60928 1-360 M125R): T1 sequence (O60928 1-360 M125R)
How it was run: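 Human Kir7.1 (WT or mutant) was transiently co-transfected with EGFP into HEK-293T cells, which were replated next day on poly-L-lysine coverslips. Whole-cell clamp used bath 5 mM KCl, pH 7.4, and pipette 135 mM KCl, pH 7.3. Cells were held at −75 mV, stepped 500 ms to −120 mV, then ramped to 120 mV, every 5 s. Increasing test-compound doses were superfused, then BaCl₂ block; current read at −120 mV; variable-slope Hill fit, mean of n = 5.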

Kir4.1 = biological target: T3, Kir4.1 (Homo sapiens, UniProt P78508); assay: Tl+ flux selectivity assay, Kir4.1; conditions: for Kir Channel Selectivity (Fold) 4.1: Thallium flux, Kir7.1 over Kir4.1
T3 sequence (P78508 1-379): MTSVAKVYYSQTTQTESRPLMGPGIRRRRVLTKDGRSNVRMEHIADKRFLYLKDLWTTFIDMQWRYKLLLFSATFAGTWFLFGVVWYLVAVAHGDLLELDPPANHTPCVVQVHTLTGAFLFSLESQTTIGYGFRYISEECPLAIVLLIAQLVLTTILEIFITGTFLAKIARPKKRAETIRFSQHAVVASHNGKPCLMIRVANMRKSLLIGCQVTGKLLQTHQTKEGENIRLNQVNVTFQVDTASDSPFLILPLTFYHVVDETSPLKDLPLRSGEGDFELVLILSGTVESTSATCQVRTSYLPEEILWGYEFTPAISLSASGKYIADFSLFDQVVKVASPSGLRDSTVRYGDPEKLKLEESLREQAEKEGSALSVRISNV
How it was run: as §1

Kir2.2 = biological target: T4, Kir2.2 (Homo sapiens, UniProt Q14500); assay: Tl+ flux selectivity assay, Kir2.2; conditions: for Kir Channel Selectivity (Fold) 2.2: Thallium flux, Kir7.1 over Kir2.2
T4 sequence (Q14500 1-433): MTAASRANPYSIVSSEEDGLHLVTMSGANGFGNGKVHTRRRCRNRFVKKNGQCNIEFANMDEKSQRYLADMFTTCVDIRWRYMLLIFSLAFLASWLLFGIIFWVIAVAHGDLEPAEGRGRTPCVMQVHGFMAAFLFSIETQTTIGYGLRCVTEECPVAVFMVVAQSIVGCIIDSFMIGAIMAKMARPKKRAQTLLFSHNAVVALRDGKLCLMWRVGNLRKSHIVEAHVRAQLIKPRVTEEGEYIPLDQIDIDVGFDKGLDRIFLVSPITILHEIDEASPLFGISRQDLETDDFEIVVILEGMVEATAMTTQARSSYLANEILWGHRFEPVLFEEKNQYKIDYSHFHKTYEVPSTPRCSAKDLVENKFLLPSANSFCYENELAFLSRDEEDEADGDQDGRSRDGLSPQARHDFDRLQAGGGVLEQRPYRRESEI

Kir1.1 = assay: Tl+ flux selectivity assay, Kir1.1; conditions: Thallium flux, Kir7.1 over Kir1.1
How it was run: as §1

Kir2.3 = biological target: T5, Kir2.3 (Homo sapiens, UniProt P48050); assay: Tl+ flux selectivity assay, Kir2.3; conditions: for Kir Channel Selectivity (Fold) 2.3: Thallium flux, Kir7.1 over Kir2.3
T5 sequence (P48050 1-445): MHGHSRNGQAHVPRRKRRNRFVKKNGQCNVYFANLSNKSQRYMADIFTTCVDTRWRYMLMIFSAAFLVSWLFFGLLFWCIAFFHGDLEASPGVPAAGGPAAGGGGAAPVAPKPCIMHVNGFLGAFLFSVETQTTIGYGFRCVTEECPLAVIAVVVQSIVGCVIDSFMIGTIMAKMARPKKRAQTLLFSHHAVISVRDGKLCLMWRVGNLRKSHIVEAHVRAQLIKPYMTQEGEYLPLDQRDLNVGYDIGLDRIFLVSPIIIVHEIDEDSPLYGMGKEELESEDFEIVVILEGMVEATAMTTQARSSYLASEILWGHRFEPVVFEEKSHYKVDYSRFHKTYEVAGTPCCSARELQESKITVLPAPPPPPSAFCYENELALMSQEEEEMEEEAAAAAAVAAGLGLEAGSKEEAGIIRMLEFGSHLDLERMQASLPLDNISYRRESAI

Compound | IC50 (Kir7.1-M125R) [µM] | Kir Channel Selectivity (Fold) 6.2 (Kir6.2/SUR1; listed as 19 (ML418)) [Fold] | Kir Channel Selectivity (Fold) 6.2 (Kir6.2/SUR1; listed as ML418) | IC50 (Kir7.1; Kir7.1 IC50 (Patch clamp), -120 mV) | Kir Channel Selectivity (Fold) 4.1 (Kir4.1) | Kir Channel Selectivity (Fold) 4.1 (Kir4.1; listed as 19 (ML418)) [Fold] | Kir Channel Selectivity (Fold) 2.2 (Kir2.2) | Kir Channel Selectivity (Fold) 2.2 (Kir2.2; listed as 19 (ML418)) [Fold] | Kir Channel Selectivity (Fold) 1.1 (Kir1.1) | Kir Channel Selectivity (Fold) 1.1 (Kir1.1; listed as 19 (ML418)) [Fold] | Kir Channel Selectivity (Fold) 2.3 (Kir2.3) | Kir Channel Selectivity (Fold) 2.3 (Kir2.3; listed as 19 (ML418)) [Fold] | IC50 (Kir7.1-M125R; read-out: Kir7.1 IC50 (Thallium flux), hKir7.1 (M125R) Tl+ flux, average n = 3) [µM] | Kir Channel Selectivity (Fold) 6.2 (Kir6.2/SUR1) [Fold] | IC50 (Kir6.2/SUR1; read-out: Kir6.2/SUR1 IC50 (Tl+ flux)) [µM] | IC50 (Kir7.1; read-out: Kir7.1 IC50 (Patch clamp), -120 mV) [µM] | IC50 (Kir4.1; read-out: Kir4.1 IC50 (Tl+ flux)) [µM] | IC50 (Kir2.2; read-out: Kir2.2 IC50 (Tl+ flux)) [µM] | IC50 (Kir2.3; read-out: Kir2.3 IC50 (Tl+ flux)) [µM]
CC(C)OC(=O)NC1CCN(Cc2cc(Cl)c3cccnc3c2O)CC1 [Compound 19, iso-Propyl (1-((5-chloro-8-hydroxyquinolin-7-yl)methyl)piperidin-4-yl)carbamate] | 1.3 | 1 | equally potent | 0.3 µM and 0.31 µM | at least 23 Fold | >23 | at least 23 Fold | >23 | at least 23 Fold | >23 | at least 23 Fold | >23 | – | – | – | – | – | – | –
Oc1c(CN2CCC(Cc3ccccc3)CC2)cc(Cl)c2cccnc12 [VU714] | – | – | – | – | 2 Fold | – | >5 Fold | – | 3 Fold | – | >5 Fold | – | 5.6 | 5 | 30 | 1.5 | 13 | > 30 | > 30
